The source made the active and inactive calls. The rule behind the calls is not given here. Where a SMILES comes first, the peptide text is derived from it. [ ]: non-standard residue; d: D form. The star is where a group is joined. FITC = O=C1OC2(c3ccc(O)cc3Oc3cc(O)ccc32)c2ccc(NC(=S)*)cc21; 2Nal = N[C@@H](Cc1ccc2ccccc2c1)C(=O)O; AEEA = NCCOCCOCC(=O)O
Tests used:
[1] = Drug uptake in cytoplasm of African green monkey COS-1 cells assessed as compound accumulation in cytoplasm at 20 uM incubated for 4 hrs in presence of FITC-labelled peptide by DAPI staining based inverted phase contrast fluorescence microscope analysis; assay type: ADME, subcellular; settings: chlorocebus aethiops, cos-1, 4 h
In short: (§1)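 Stable GRTH-expressing COS-1 cells grown overnight on coverslips, then given 20 μM FITC-tagged peptide for 4 h. After PBS wash they were fixed in 50% then 100% methanol, 1 min each, and mounted with DAPI. Green signal in cytoplasm and nucleus was viewed by inverted fluorescence microscopy.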

[2] = Drug uptake in nucleus of African green monkey COS-1 cells assessed as compound accumulation in nucleus at 20 uM incubated for 4 hrs in presence of FITC-labelled peptide by DAPI staining based inverted phase contrast fluorescence microscope analysis; assay type: ADME, subcellular; settings: chlorocebus aethiops, cos-1, 4 h; in short: as §1
Mus musculus [3] = species: Mus musculus; experiment: Inhibition of GRTH phosphorylation in mouse seminiferous tubule of testis assessed as reduction in pGRTH protein level at 100 uM measured after 16 hrs by western blot analysis; assay type: tissue-based
In short: (§2)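 Seminiferous tubules from adult mice (90 days old) in medium 199, 4 h, then 100 μM peptide for 16 h. Lysates were blotted with phospho-specific GRTH antibody. pGRTH band normalized to β-actin and compared with untreated tubules; n = 3.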

COS-1 [4] = experiment: Binding affinity to GRTH (unknown origin) expressed in COS-1 cell lysate assessed as thermostabilization of protein at 40 uM incubated for 16 hrs followed by heating at 40 to 70 degree C for 3 mins by CETSA based western blot analysis; assay type: subcellular; settings: Homo sapiens
In short: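 Lysate of COS-1 cells stably carrying human GRTH-V5-His, made with protease/phosphatase inhibitor and cleared by centrifugation, then diluted in lysis buffer. Peptide added to 40 μM and rotated 16 h at 4 °C. Aliquots were heated 3 min at 40–70 °C and cooled 3 min at room temperature, then spun. Soluble non-phospho GRTH was read by western blot; 40 °C sample served as reference; n = 3.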

COS-1 [5] = experiment: Binding affinity to mCherry labelled GRTH (unknown origin) expressed in COS-1 cells assessed as increase in fluorescence intensity of donor peptide FITC in bleached region at 15 uM followed by acceptor photobleaching measured after 16 hrs by inverted microscope based live cell imaging analysis; settings: Homo sapiens
In short: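 COS-1 cells carrying an mCherry-human GRTH fusion, in glass-bottom dishes, exposed to 15 μM FITC-labelled peptide for 16 h, then imaged live. mCherry was excited at 561 nm and FITC at 488 nm (emission 500–550 nm). ROIs were bleached in the acceptor channel at 514 nm, 100% power, 10 iterations. FRET efficiency E% = 100 × (FITC postbleach − FITC prebleach)/FITC postbleach.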

COS-1 [6] = experiment: Inhibition of PKA-induced GRTH phosphorylation (unknown origin) expressed in COS-1 cells at 100 uM stimulated with PKA for 24 hrs followed by peptide addition and incubated overnight by Western blot analysis; assay type: cell-based; settings: Homo sapiens
In short: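 Stable GRTH COS-1 cells at 0.3 × 10^6/well were transfected with PKAα catalytic subunit plasmid (3 μg/well), or with empty plasmid, and grown 24 h. Peptide was then added at 100 μM overnight at 37 °C. pGRTH was detected by western blot with phospho-specific antibody (1:1000) and normalized to β-actin; three experiments.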

COS-1 [7] = experiment: Inhibition of GRTH phosphorylation (unknown origin) expressed in COS-1 cells assessed as reduction in pGRTH protein level at 5 to 100 uM measured after 16 hrs by western blot analysis; assay type: cell-based; settings: Homo sapiens, dose 5-100 µM
In short: (§3)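 COS-1 cells stably expressing human GRTH-V5-His at ~90% confluence. Peptides dissolved in water and given at 5, 20, 60 or 100 μM for 16 h, or at 100 μM for 4, 8, 16 or 24 h. 30 μg protein per sample was blotted with a rabbit phospho-T239-specific GRTH antibody. 61 kDa pGRTH band normalized to β-actin; three independent experiments; ANOVA with Tukey test.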

[8] = Drug uptake in mouse seminiferous tubule of testis at 100 uM incubated for 16 hrs by immunofluorescence microscopic analysis; assay type: ADME, tissue-based; settings: in vitro
In short: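 Seminiferous tubules from decapsulated testes of 90-day-old mice were segmented and placed in medium 199. After 4 h, 100 μM FITC-tagged peptide was added for 16 h. Tubules were PBS-washed, mounted with antifade and imaged by fluorescence microscopy.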

COS-1 [9] = experiment: Cytotoxicity against African green monkey COS-1 cell assessed as reduction in cell viability incubated for 24 hrs by CellTiter 96 non-radioactive cell proliferation assay; assay type: cell-based; settings: Chlorocebus aethiops, COS-1, 24 h
In short: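 COS-1 cells stably expressing human GRTH, seeded at 0.01 × 10^6/well and left 16 h. Peptides at 10, 50, 100, 250 and 500 μM for 24 h at 37 °C with 5% CO2. Tetrazolium dye was then added for 4 h, reaction stopped, absorbance read at 570 nm. Viability taken as % of control OD; IC50 by linear regression of dose–response.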

COS-1 [10] = experiment: Inhibition of GRTH phosphorylation (unknown origin) expressed in COS-1 cells assessed as reduction in pGRTH protein level measured after 16 hrs by western blot analysis; assay type: cell-based; settings: Homo sapiens; in short: as §3
COS-1 [11] = experiment: Inhibition of GRTH phosphorylation (unknown origin) expressed in COS-1 cells assessed as reduction in pGRTH protein level at 100 uM measured after 8 to 16 hrs by western blot analysis; assay type: cell-based; settings: Homo sapiens, time 8-16 hrs; in short: as §3
COS-1 [12] = experiment: Inhibition of GRTH phosphorylation (unknown origin) expressed in COS-1 cells assessed as reduction in pGRTH protein level at 100 uM measured after 24 hrs by western blot analysis; assay type: cell-based; settings: Homo sapiens; in short: as §3
Mus musculus [13] = species: Mus musculus; experiment: Inhibition of GRTH phosphorylation in mouse seminiferous tubule of testis assessed as reduction in pGRTH protein level at 100 uM measured after 16 hrs by western blot analysis relative to control; assay type: tissue-based; in short: as §2
COS-1 [14] = experiment: Inhibition of GRTH phosphorylation (unknown origin) expressed in COS-1 cells assessed as reduction in pGRTH protein level at 100 uM measured after 16 to 24 hrs by western blot analysis; assay type: cell-based; settings: Homo sapiens, time 16-24 hrs; in short: as §3

Compound | Drug uptake [1] | Drug uptake [2] | Activity (COS-1 [4]) | Drug uptake [8] | inhibition (Mus musculus [3]) | Activity (COS-1 [5]) | inhibition (COS-1 [6]) | inhibition (COS-1 [7]) | IC50 (COS-1 [9]) | inhibition (COS-1 [10]) | inhibition (COS-1 [11]) | inhibition (COS-1 [12]) | inhibition (Mus musculus [13]) | inhibition (COS-1 [14])
O=C(O)CC[C@@H]1NC(=O)CNC(=O)[C@H](Cc2ccc3ccccc3c2)NC(=O)[C@H](Cc2ccccc2)NC(=O)COCCOCCNC(=O)[C@H](CCCCNC(=S)Nc2ccc3c(c2)C(=O)OC32c3ccc(O)cc3Oc3cc(O)ccc32)NC(=O)[C@H](CCC(=O)O)NC(=O)[C@H](CCC(=O)O)NC1=O (cyclo([2Nal]GEEEK(FITC)[AEEA]F)) | Active | Active | inactive | Active | inactive | inactive | inactive | inactive |  |  |  |  |  | 
N=C(N)NCCC[C@H](NC(=O)CNC(=O)[C@H](Cc1ccc2ccccc2c1)NC(=O)[C@@H](N)Cc1ccccc1)C(=O)N[C@@H](CCCNC(=N)N)C(=O)N[C@@H](CCCNC(=N)N)C(=O)N[C@@H](CCCCNC(=S)Nc1ccc2c(c1)C(=O)OC21c2ccc(O)cc2Oc2cc(O)ccc21)C(=O)NCCOCCOCC(=O)O (H-F[2Nal]GRRRK(FITC)[AEEA]-OH) | Not Active | Not Active |  | Active | inactive |  |  | inactive |  |  |  |  |  | 
N=C(N)NCCC[C@@H]1NC(=O)CNC(=O)CNC(=O)CNC(=O)COCCOCCNC(=O)[C@H](CCCCNC(=S)Nc2ccc3c(c2)C(=O)OC32c3ccc(O)cc3Oc3cc(O)ccc32)NC(=O)[C@H](CCCNC(=N)N)NC(=O)[C@H](CCCNC(=N)N)NC1=O (cyclo([AEEA]GGGRRRK(FITC))) | Active | Active |  | Active | inactive |  |  | inactive |  |  |  |  |  | 
N=C(N)NCCC[C@@H]1NC(=O)CNC(=O)[C@H](Cc2ccc3ccccc3c2)NC(=O)[C@H](Cc2ccccc2)NC(=O)COCCOCCNC(=O)CNC(=O)[C@H](CCCNC(=N)N)NC(=O)[C@H](CCCNC(=N)N)NC1=O (cyclo([2Nal]GRRRG[AEEA]F)) |  |  |  |  |  |  |  |  | 392 µM | Dose-Dependent Effect |  | Active |  | Active

Now from value to molecule, other results behind:

Drug uptake [1] | Drug uptake [2] | Activity (COS-1 [4]) | Drug uptake [8] | Compound | inhibition (Mus musculus [3]) | Activity (COS-1 [5]) | inhibition (COS-1 [6]) | inhibition (COS-1 [7]) | IC50 (COS-1 [9]) | inhibition (COS-1 [10]) | inhibition (COS-1 [11]) | inhibition (COS-1 [12]) | inhibition (Mus musculus [13]) | inhibition (COS-1 [14])
Active | Active | Active | Active | N=C(N)NCCC[C@@H]1NC(=O)CNC(=O)[C@H](Cc2ccc3ccccc3c2)NC(=O)[C@H](Cc2ccccc2)NC(=O)COCCOCCNC(=O)[C@@H](CCCCNC(=S)Nc2ccc3c(c2)C(=O)OC32c3ccc(O)cc3Oc3cc(O)ccc32)NC(=O)[C@H](CCCNC(=N)N)NC(=O)[C@H](CCCNC(=N)N)NC1=O (cyclo([2Nal]GRRR[dK](FITC)[AEEA]F)) |  | Active | Active |  | 333 µM | Dose-Dependent Effect | Active | inactive | 60% | 
Active | Active | Active | Active | N=C(N)NCCC[C@@H]1NC(=O)CNC(=O)[C@H](Cc2ccc3ccccc3c2)NC(=O)[C@H](Cc2ccccc2)NC(=O)COCCOCCNC(=O)[C@H](CCCCNC(=S)Nc2ccc3c(c2)C(=O)OC32c3ccc(O)cc3Oc3cc(O)ccc32)NC(=O)[C@H](CCCNC(=N)N)NC(=O)[C@H](CCCNC(=N)N)NC1=O (cyclo([2Nal]GRRRK(FITC)[AEEA]F)) |  | Active | Active |  | 312 µM | Dose-Dependent Effect | Active | Active |  | 

Reference: ChEMBL document CHEMBL5030548, “Blockade of GRTH/DDX25 Phosphorylation by Cyclic Peptides Provides an Avenue for Developing a Nonhormonal Male Contraceptive” (J Med Chem, 2021)
